XBP1 UPR activ: adaptive UPR (XBP1) activation; activation, % at 20 µM; 330,000 tested, 0.33% active; CHO-XBP1 luciferase reporter, IRE1-XBP1 UPR activation, luminescence; percent of tunicamycin response, DMSO as zero;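 active = versus positive control, 20 µM dose yields 30% or more activation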
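assay system = CHO-XBP1 luciferase reporter cells | amount = 1000 cells/well | buffer or medium = F12 plus 10% FBS | compound dosing = single point, 20 µM final compound, 1% DMSO | incubation = 16-18 h cell attachment at 37 °C, then 6 h compound exposure | detection = Steady-Glo luminescence read | controls = tunicamycin 10 µg/mL and vehicle-only wells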
Jurkat NFkB inh: lowers PMA/ionomycin-induced NF-kB signal in Jurkat cells. inhibition, % at 4 µM. AID 435003. 330,000 tested, 0.53% active. PMA/ionomycin-induced NF-kB luciferase reporter, luminescence; in the data active = inhibition above about 50%
CHOP inh: CHOP inhibition in unfolded protein response; 220,000 tested, 3.8% active; CHO-K1 CHOP-promoter luciferase, tunicamycin-induced, 15-18 h; inhibition, % at 10 µM;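 active = compounds that reduced the stress-induced luciferase reporter signal by more than about 70% of percent inhibition, limit read from the data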
UPR CHOP act: activators of apoptotic arm of unfolded protein response (CHOP); AID 449763; activation, % at 10 µM; CHO-CHOP luciferase reporter, UPR activation, luminescence; percent of tunicamycin response over DMSO baseline; 330,000 tested, 0.34% active;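 active = at 10 µM dose, activation of 40% or more, normalized to positive control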
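measured by = luciferase luminescence | assay system = CHO-CHOP cells, stable luciferase reporter of PERK-eIF2a-CHOP signalling | amount = 500 reporter cells seeded per well | timing = 6 h compound exposure at 37 °C after overnight seeding | controls = positive tunicamycin 10 µg/mL, negative DMSO alone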
697 NFkB inh: lowers PMA/ionomycin-induced NF-kB signal in 697 B cells. 697 B-cell NF-kB luciferase reporter, 16 h. inhibition, % at 4 µM. 330,000 tested, 0.33% active. AID 435022; in the data active = inhibition above about 35%
Each line names hits and unclear results; the compound was inactive in the other large screens. The sample as a whole holds a higher share of hits than the screen did.

CCOc1cc2[nH]c(=S)n(CCCC(=O)NCc3ccco3)c(=O)c2cc1OCC	CHOP inh 82.0
Cc1ccc(C(=O)NC(C)C2CC3CCC2C3)cc1 (stereo not given)	none (no result: CHOP inh)
CCCCC(=O)NC(c1ccccc1Cl)c1ccc2cccnc2c1O (stereo not given)	none (no result: CHOP inh)
Cc1cccc(N2CCN(C(=O)C3CCN(S(=O)(=O)c4c(C)noc4C)CC3)CC2)c1C	none (no result: CHOP inh)
CCOC(=O)c1sc2nc(NC(=O)C(C)(C)C)sc2c1C	CHOP inh 77
CCN(CC)S(=O)(=O)c1ccc(C)c(NC(=S)N2CCN(C/C=C/c3ccccc3)CC2)c1	CHOP inh 81
Cc1ccc(S(=O)(=O)N2CCCCC2)cc1NC(=O)CN1C(=O)CN(C)C1=O	CHOP inh 86
Cc1nc2c3cc(F)ccc3n(Cc3ccccc3)c2s1	CHOP inh 74
Cc1ccccc1-c1nnn(CC(=O)Nc2ccc3c(c2)OCCO3)n1	none
CCCc1cc(-c2n[nH]c(C)c2-c2ccc(C(=O)OCC)o2)c(O)cc1O	CHOP inh 70.7
CCOC(=O)c1c(NC(=O)CN2CCCCC2)sc2c1CCN(C(=O)OCC)C2	CHOP inh 81
O=c1[nH]nc(Cc2ccc(Cl)cc2Cl)c2ccccc12	CHOP inh 80
CC1=C(C(=O)NC2CCCc3c2cnn3-c2cccc(C)c2C)OCCO1 (stereo not given)	none (no result: Jurkat NFkB inh, CHOP inh, 697 NFkB inh)
COc1ccc(Cn2c(C(C)C)nc3sc4ccccc4c(=O)c3c2=O)cc1	CHOP inh 79
O=C(CCS(=O)(=O)c1cccc2nonc12)N1CCOCC1	none
C=C[C@H]1[C@H](OC2OC(CO)C(O)C(O)C2O)OC=C(C(=O)OC)[C@H]1C[C@H]1CC(=O)C[C@H](CC(=O)CCc2ccc(O)cc2)O1 (stereo not given in full)	none (no result: CHOP inh)
Cc1nn(-c2ccc(F)cc2)c(-n2cccc2)c1C(=O)N1CCN(C(=O)c2ccco2)CC1	none (no result: CHOP inh)
CCCN(CCC)c1nc2ccccc2nc1C(C#N)C(=O)OC(C)COC (stereo not given)	CHOP inh 86.6
O=C(c1cc(COc2ccc(F)cc2Cl)on1)N1CC2C[C@@H]3CC1C[C@H](C2)C3	none (no result: CHOP inh)
Cc1cc(C(=O)CSc2nncs2)c(C)n1Cc1ccco1	none
CCOc1ccccc1Nc1nnc(SCC(=O)NC2CCS(=O)(=O)C2)s1 (stereo not given)	none (no result: CHOP inh)
O=c1[nH]nc(CNc2ccc(Cl)cc2Cl)c2ccccc12	CHOP inh 71
CCCN1c2cccc3cccc(c23)S1(=O)=O	none
Cc1cccc(CCNS(=O)(=O)c2ccc3c(c2)CCN3C(=O)CCC(=O)O)c1	none (no result: CHOP inh)
Cc1cccc(Oc2cnn(C(C)(C)C)c(=O)c2Cl)c1	CHOP inh 71
Cc1ccc(SCc2cc(=O)[nH]c(N3CCN(Cc4ccc5c(c4)OCO5)CC3)n2)cc1	CHOP inh 75
CCn1cc(S(=O)(=O)c2ccc(C)cc2)c(=O)c2cc(OC)ccc21	none (no result: CHOP inh)
CCOc1cc(-c2nc(-c3ccc(C)nc3OC)no2)cc(OCC)c1OCC	CHOP inh 77 (no result: XBP1 UPR activ, Jurkat NFkB inh, UPR CHOP act, 697 NFkB inh)
Cc1cc(C(=O)CSc2nnc3ccccn23)c(C)n1-c1ccccc1	CHOP inh 73
O=c1c2cc(Cl)ccc2nc(-c2ccc(Cl)c(Cl)c2)n1O	CHOP inh 102
O=C(NN1C(=O)/C(=C\c2cccnc2)SC1=S)c1ccco1	none
COc1ccc(C(=O)COc2ncnc3cc(Cl)ccc23)cc1	none
CSc1nc(N)c(C#N)c(-c2ccc(Cl)cc2)c1C#N	none
CCCCc1ccc(NC(=O)COc2ccc(C(=O)Nc3ccccc3OCC)cc2)cc1	CHOP inh 82
Nc1ccc2oc(-c3cccc4ccccc34)nc2c1	CHOP inh 81.3
COc1cc(NC(=O)c2sc(C)nc2C)c(OC)cc1NC(=O)c1ccccc1	none (no result: CHOP inh)
COc1ccc(N2C(=O)CC(c3ccc(OC(C)C)cc3)C2=O)cc1 (stereo not given)	CHOP inh 73
Cc1nn(CC(=O)N(C)c2c(N)n(Cc3ccccc3)c(=O)[nH]c2=O)c(C)c1[N+](=O)[O-]	none (no result: CHOP inh)
Cn1c(=O)cc(SCC(=O)NCCC2=CCCCC2)c2cc(Cl)ccc21	CHOP inh 93
Nc1nc(SCC(=O)Nc2ccccc2C(F)(F)F)[nH]c(=O)c1-c1ccccc1	none
C1=C(CCNc2ncnc3c2[nH]c2ccccc23)CCCC1	CHOP inh 79.8 (no result: XBP1 UPR activ, Jurkat NFkB inh, UPR CHOP act, 697 NFkB inh)
CCN(CC)S(=O)(=O)c1ccc(N2CCOCC2)c(NC(=O)c2ccc(=O)[nH]c2)c1	none (no result: CHOP inh)
O=C(Nc1cc(Br)ccc1O)c1cc(-c2ccccc2)on1	none (no result: CHOP inh)
Cc1ccc(C)c(Cn2c(=O)n(CCCC(=O)NCc3ccco3)c(=O)c3ccccc32)c1	none
Cn1cc(SCC(=O)Nc2nc3ccccc3s2)c2ccccc21	CHOP inh 71
CC(C)COP(=O)(OCC(C)C)C(Nc1ccccc1)c1ccc(F)cc1 (stereo not given)	CHOP inh 75
CC(=O)NS(=O)(=O)c1ccc(NC(=O)CSc2ccc(Cl)cc2)cc1	none
Cc1cccc(-c2noc(CSc3ccccc3)n2)c1	CHOP inh 70.5
Cc1ccc(S(=O)(=O)N/N=C/c2cccc([N+](=O)[O-])c2)cc1	none
CCN1C(=Nc2ccc(Cl)cc2)SC/C1=C\C(=O)OC	CHOP inh 81.5
CCOc1ccc2nc(NCCNC(=S)NCCCN(C)C)c(C#N)cc2c1	none
CCOC(=O)c1cc(C)n(CCc2ccccc2)c1C	none
COc1ccc(CCNC(=O)c2cc(-c3cc(Cl)cc(Cl)c3)oc2C)cc1	CHOP inh 70.5
Cc1[nH]c2ccccc2c1C(=O)C(=O)NCc1ccco1	none
COc1ccc2[nH]c3c(c2c1)CCN1C(=O)C(CC(=O)NCCN2CCOCC2)C[C@H](C(=O)N2CCOCC2)[C@@]31C (stereo not given in full)	none (no result: Jurkat NFkB inh, CHOP inh)
O=C1c2ccccc2-c2nnc(-c3ccccc3)cc21	CHOP inh 73
Cc1cc(Cl)cc2sc(NC(=O)c3ccco3)nc12	none (no result: CHOP inh)
COc1ccc(/C=C/C(=O)c2ccc(O)cc2)cc1COc1ccc(F)cc1	CHOP inh 85
O=C(Nc1nc(-c2ccccn2)cs1)c1ccco1	none
O=C(Cn1cnc2c(nnn2Cc2ccccc2)c1=O)Nc1ccc2c(c1)OCCO2	none (no result: CHOP inh)
CCc1c(C)sc(NC(=O)C2CC2)c1C(=O)OC(C)C	CHOP inh 81
O=C(CCN1CCC(c2cccs2)=N1)c1cccs1	none
[S-]c1nnc(-c2ccc(Br)cc2)n1-c1ccccc1.[Zn+2]	none (no result: CHOP inh)
CC(C)(C)OC(=O)NC1CCN(S(=O)(=O)c2ccc3c(c2)OCCO3)CC1	none (no result: CHOP inh)
CCOc1nc(C)ccc1-c1noc(-c2ccccc2OC)n1	CHOP inh 72
COc1ccc(C(=O)N2CCc3c([nH]c4ccccc34)C2C(F)(F)F)cc1 (stereo not given)	none
O=P(COCCOCCOCCOCP(=O)(c1ccccc1)c1ccccc1)(c1ccccc1)c1ccccc1	none

Screening results from PubChem.
